PubChem BioAssay
Activity calls are given as the source filed them. Cut-off read from the data, not from the text of the source, unless noted: active = inhibition above about 30%; inactive = the rest.

Assays:
[1] = Her2 expression decrease, cell viability multiplex – SKBR3 breast tumor cells, AlphaScreen, ATP viability, primary screen (AID 461;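 active = Her2 level under about 52% in both replicate screens, with viability over 70% of control, limit read from the data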;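 for Her2 level: lower value means less Her2 protein in the cells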;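 for viability: percent of carrier control wells set as 100% viability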); settings: SKBR3 Her2 protein level, 18-24 h, measured here: SKBR3 viability, ATP luminescence, at 10 µM
[2] = molecular target: Receptor tyrosine-protein kinase erbB-2 (Homo sapiens) (UniProt P04626); test: as above; settings: 18-24 h, at 10 µM, stronger effect = lower value
Sequence of Receptor tyrosine-protein kinase erbB-2 (Homo sapiens) (P04626 whole entry, looked up): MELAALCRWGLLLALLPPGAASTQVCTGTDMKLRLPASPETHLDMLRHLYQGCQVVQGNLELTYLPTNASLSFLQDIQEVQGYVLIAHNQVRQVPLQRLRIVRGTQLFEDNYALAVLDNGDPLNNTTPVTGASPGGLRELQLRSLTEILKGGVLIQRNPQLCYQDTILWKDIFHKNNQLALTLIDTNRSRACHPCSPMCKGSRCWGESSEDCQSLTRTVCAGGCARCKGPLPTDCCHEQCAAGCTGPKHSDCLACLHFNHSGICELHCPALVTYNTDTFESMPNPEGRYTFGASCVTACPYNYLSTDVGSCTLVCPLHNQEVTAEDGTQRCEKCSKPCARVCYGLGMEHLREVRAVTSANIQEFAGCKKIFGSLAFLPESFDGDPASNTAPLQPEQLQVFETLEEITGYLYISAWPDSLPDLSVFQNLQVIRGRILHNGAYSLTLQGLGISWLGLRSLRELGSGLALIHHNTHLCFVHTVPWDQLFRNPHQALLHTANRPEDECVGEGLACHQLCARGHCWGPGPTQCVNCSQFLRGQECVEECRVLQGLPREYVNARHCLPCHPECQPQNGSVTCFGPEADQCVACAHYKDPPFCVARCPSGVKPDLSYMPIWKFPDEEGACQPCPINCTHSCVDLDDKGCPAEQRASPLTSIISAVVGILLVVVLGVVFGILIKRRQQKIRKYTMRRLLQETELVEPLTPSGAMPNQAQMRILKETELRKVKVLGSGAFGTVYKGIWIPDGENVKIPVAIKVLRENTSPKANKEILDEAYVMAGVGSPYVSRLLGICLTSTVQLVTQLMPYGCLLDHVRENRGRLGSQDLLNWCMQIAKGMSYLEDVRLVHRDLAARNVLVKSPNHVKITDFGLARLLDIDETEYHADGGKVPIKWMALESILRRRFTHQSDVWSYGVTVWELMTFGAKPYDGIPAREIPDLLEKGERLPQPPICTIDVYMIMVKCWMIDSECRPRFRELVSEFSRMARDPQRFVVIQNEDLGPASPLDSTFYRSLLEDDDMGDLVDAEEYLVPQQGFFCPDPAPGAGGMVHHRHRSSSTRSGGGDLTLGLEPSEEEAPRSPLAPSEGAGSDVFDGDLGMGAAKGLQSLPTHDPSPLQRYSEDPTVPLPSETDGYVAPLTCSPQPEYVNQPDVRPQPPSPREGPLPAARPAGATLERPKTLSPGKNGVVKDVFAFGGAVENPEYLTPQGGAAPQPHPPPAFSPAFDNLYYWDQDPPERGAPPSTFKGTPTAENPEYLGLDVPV

[3] = reduced viability of SK-BR-3 breast cancer cells – cell-based, 24 h, human, pilot screen (AID 572;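 active = viability at or below 10% of carrier control in both of two separate runs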;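 note: compound exposure lasted between 18 and 24 h rather than exactly 24 h; 100% = carrier-treated control wells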); settings: SK-BR-3 viability, CellTiter-Glo luminescence, at 10 µM, stronger effect = lower value
[4] = H69AR cell proliferation blockers – human, duplicate replicates, primary screen (AID 580;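 active = viability at or under a set limit in both replicates, limit being median viability minus 3 SD, cut at about 48% in these data, passing the limit was not always enough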;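 note: 100% = mean luminescence of untreated wells and 0% = no signal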); settings: H69AR lung tumor cells viability, ATP luminescence, 72 h; at 10 µM; stronger effect = lower value
[5] = MRP1 drug-resistance reversers in H69AR cells – cell-based, doxorubicin co-treatment, pilot screen (AID 601;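 active = viability loss from added drug above about 55%, and viability with drug at most 40%, in both replicates, limit read from the data, passing the limit was not always enough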); settings: CellTiter-Glo, 72 h, at 10 µM; for differential viability (reversal): stronger effect = higher value
[6] = yeast transport mutant growth inhibition pilot in 384-well plates, post-Golgi transport modulator project (AID 636; in the data active = inhibition above about 31%); settings: absorbance 615 nm, about 18 h, stronger effect = higher value
[7] = growth suppression of yeast trafficking mutant, preliminary HTS, modulators of trafficking downstream of Golgi apparatus project, 1536-format plate, OD 615 nm (AID 637); settings: yeast transport mutant growth, absorbance 615 nm, 18 h; stronger effect = higher value
[8] = HUVEC growth inhibition – cell-based, human, primary screen (AID 575;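 active = viability at or below 30% in both replicate assays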;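 note: 100% = median of untreated cell wells with 0.1% DMSO on each plate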); settings: HUVEC proliferation, CellTiter-Glo luminescence, 72 h; at 10 µM; stronger effect = lower value
How it was run: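 Test system: primary human umbilical vein endothelial cells. Quantity: 1250 cells/well. Compound: single 10 µM dose, 0.1% DMSO, from 5x medium stock. Timing: 72 h treatment at 37 °C. Detection: ATP-based CellTiter-Glo luminescent read. Benchmarks: vehicle and MePR control wells. Format: 384-well plates coated with collagen.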

[9] = H69AR cells + 2 uM doxorubicin, measured here: viability with 2 uM doxorubicin, stronger effect = lower value
[10] = H69AR cells, compound alone cytotoxicity

Compound	viability [1] [%]	Her2 level [2]	viability [3]	viability [4]	differential viability (reversal) ([5]; H69AR cells + 2 uM doxorubicin)	viability [5, 9] [%]	viability [5, 10] [%]	inhibition [6]	inhibition [7]	viability [8]
CCOC(=O)c1cc2sc(C)cc2n1CC(=O)NCc1ccc(F)cc1	65	73% (inactive)	65% (inactive)	69.4% (inactive)	17.1% (inactive)	52.3	69.4	-6.32% (inactive)	-3% (inactive)	–
O=C(Cn1nc(-c2ccc(Cl)cc2)ccc1=O)NCCCN1CCN(Cc2ccccc2)CC1	75	106% (inactive)	75% (inactive)	90.1% (inactive)	-3.28% (inactive)	93.4	90.1	-0.26% (inactive)	-3.55% (inactive)	–
COc1cccc(-c2cc3nc4c(c(N5CCC6(CC5)OCCO6)n3n2)CCCC4)c1	124	67.5% (inactive)	124% (inactive)	58.5% (inactive)	-3.45% (inactive)	61.9	58.5	35.3% (active)	21.6% (inactive)	–
CCOc1cccc(-n2nnnc2-c2ccc(OC)cc2)c1	107	90% (inactive)	107% (inactive)	–	-47.9% (inactive)	60.4	12.5	-1.04% (inactive)	-4.6% (inactive)	49.9% (inactive)
CCOC(=O)N1CCC(NC(=O)c2ccc3nc(N4CCOCC4)sc3c2)CC1	102	105% (inactive)	102% (inactive)	97.1% (inactive)	-2.62% (inactive)	99.7	97.1	-4.74% (inactive)	-0.32% (inactive)	–
Cc1cccc(Nc2ncc3c(n2)CC(c2ccco2)CC3=O)c1 (configuration not stated)	81.5	83% (inactive)	81.5% (inactive)	75.5% (inactive)	-2.41% (inactive)	77.9	75.5	0.26% (inactive)	4.17% (inactive)	–
CS(=O)(=O)c1ncc(Cl)c(C(=O)Nc2ccc(N3CCOCC3)cc2)n1	201	8% (active)	201% (inactive)	0.715% (active)	0.355% (inactive)	0.36	0.715	-4.21% (inactive)	3.65% (inactive)	–
Cc1ccc(C(C)C)c(OCc2nnc(SCC(=O)Nc3ncc(C)s3)n2C)c1	89.5	86% (inactive)	89.5% (inactive)	41.1% (active)	1.44% (inactive)	39.7	41.1	0% (inactive)	-5.48% (inactive)	–
